According to PMC8404201 (Journal of Medicinal Chemistry, 2021):
“Also recorded” adds a separate entry of the source.

What was measured:
[1] = Pilot mouse pharmacokinetic study; format: in vivo, BALB/c mice; details: mice; for gross toxicity after single IV dose: single low-dose 10 mg/kg IV
[2] = Tolerability of repeated daily IP injection in mice; format: in vivo; details: 10 sequential daily IP injections, 10 mg/kg (34 in 100% DMSO)
Method in brief: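 Mice got 10 sequential daily IP injections of test compound dissolved in 100% DMSO. They were monitored for clinical adverse signs.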

| Compound | gross toxicity after single IV dose [1] | tolerability / adverse events after repeated daily IP injection [2] | apparent oral bioavailability (F) ([1]; PO vs IV, 10 mg/kg) |
| --- | --- | --- | --- |
| CN(C)c1ccc2cc(-c3cc(Cl)cc(Cl)c3)c(N)nc2c1 [Compound 27, 3-[3,5-Dichlorophenyl]-N^7,N^7-dimethylquinoline-2,7-diamine] | no gross toxicity | not observed; also recorded: tolerable | – |
| CN(C)c1ccc2cc(-c3cn(C)c4ccccc34)c(N)nc2c1 [Compound 34, 3-[3-(N-Methylindolyl)-N^7,N^7-dimethyl]-2,7-quinolinediamine] | no gross toxicity | toxic | < 20% |
